Assay [1] has as its system MCF7. In words: Antiproliferative activity against human MCF7 cells after 48 hrs by SRB assay. Format: functional, cell-based. To be noted: MCF7, 48 h. In a few lines:
(§1)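 Cells grown in DMEM with 5% FBS at 37 C; seeded per well at 2.5 x 10^3 (HT-1080), 4.0 x 10^3 (HT-29), 3.0 x 10^3 (M21) or 2.5 x 10^3 (MCF7). Drugs from 40 mM DMSO stock, serial dilutions, final 100 µM to 78 nM, DMSO <0.5%.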

Assay [2] deals with M21. Description: Antiproliferative activity against human M21 cells after 48 hrs by SRB assay. Format: functional, cell-based. To be noted: M21, 48 h. In a few lines:
as §1
For orientation: The SRB assay estimates cell density from bound dye.

Assay [3] has as its system M21. Description: Cell cycle arrest in human M21 cells assessed as accumulation at S phase at 2 times IC50 after 24 hrs by DAPI staining based flow cytometry relative to control. Format: functional. In a few lines:
(§2)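 Flow cytometry in M21 cells seeded in six-well plates, allowed 24 h, then exposed 24 h to drug (2- or 5-fold IC50); DMSO 0.5% control. Trypsinized, PBS-washed, fixed in ice-cold EtOH, stained with 2 mg/mL DAPI in PBS; sub-G1, G0/G1, S and G2/M fractions measured on LSR II cytometer.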
On the technique in general: Flow cytometry measures light scatter and fluorescence of single cells or particles in a stream.

The test system of assay [4] is M21. Description: Cell cycle arrest in human M21 cells assessed as accumulation at sub-G1 phase at 2 times IC50 after 24 hrs by DAPI staining based flow cytometry relative to control. Format: functional. In a few lines: as §2
The subject of assay [5] is M21. In words: Cell cycle arrest in human M21 cells assessed as accumulation at G0/G1 phase at 2 times IC50 after 24 hrs by DAPI staining based flow cytometry relative to control. Format: functional. In a few lines:
as §2

For assay [6], the system named is HT-29. Description: Antiproliferative activity against human HT-29 cells after 48 hrs by SRB assay. The settings on record: HT-29, 48 h. Format: functional, cell-based. In a few lines:
as §1

Assay [7] relates to HT-1080. Description: Antiproliferative activity against human HT1080 cells after 48 hrs by SRB assay. Format: functional, cell-based. To be noted: HT-1080, 48 h. In a few lines: as §1
Assay [8] relates to M21. Description: Cell cycle arrest in human M21 cells assessed as accumulation at G2/M phase at 2 times IC50 after 24 hrs by DAPI staining based flow cytometry relative to control. Format: functional. The method, boiled down: as §2
Assay [9] is described as follows: Alkylating activity at DNA (unknown origin) after 90 mins by colorimetric NBP assay. Format: functional. The method, boiled down:
(§3)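 NBP alkylation kinetics (Bardos colorimetric method): 400 nmol drug in 1 mL ethanol mixed with 1 mL NBP (10% v/v in 95% ethanol), 1 mL 50 mM acetate buffer pH 4.3 and 1 mL ethanol, kept on ice, then heated at 80 C in shaking water bath; stopped on ice 5 min after 0, 30, 60, 90 min. Rate constant from linear regression of absorbance curve; chlorambucil as positive control.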

The nature of assay [10]: Alkylating activity at DNA (unknown origin) after 90 mins by colorimetric NBP assay relative to chlorambucil. Format: functional. In a few lines: as §3

Regarding `CC(C)(C)C(=O)Nc1ccc(S(=O)(=O)Oc2ccccc2I)cc1`, the IC50 in [1] was found to be 6.6 µM; in assay [2] it was 8.3 µM; in assay [6] it was 9.5 µM; in assay [7], 2.6 µM. Moreover, the Activity was 29.1% in assay [3], 0% in assay [4], 55% in assay [5] and 15.9% in [8].
Take `O=C(CCCCl)Nc1ccc(S(=O)(=O)Oc2ccccc2I)cc1`: the IC50 came to 6.3 µM in assay [1], 7.2 µM in [2], 9.1 µM in assay [6] and 12 µM in assay [7]. Also, the Activity is listed as 17.1% in [3], 0.2% in assay [4], 42% in assay [5] and 40.7% in [8].
As for `CC(=O)Nc1cccc(S(=O)(=O)Oc2ccccc2C(C)C)c1`, the IC50 in assay [1] came out at 21 µM; in [2] it was 31 µM; in [6], 27 µM; in assay [7] it was 21 µM.
On to `CCCC(=O)Nc1cccc(S(=O)(=O)Oc2ccccc2C(C)C)c1`, for which the IC50 in assay [1] amounted to 9.4 µM; in [2], 20 µM; in [6] it was 13 µM; in [7], 15 µM. Moreover, the Activity in assay [3] is 14.4%; in assay [4] it was 3%; in assay [5], 64.2%; in assay [8] it was 18.4%.
As for `CC(C)C(=O)Nc1ccc(S(=O)(=O)Oc2ccccc2C(C)C)cc1`, the IC50 in assay [1] amounted to 8.6 µM; in [2], 11 µM; in [6], 14 µM; in assay [7], 4.9 µM. Also, the Activity in assay [3] was 27.3%; in [4] it was 0.2%; in [5], 62%; in assay [8], 10.5%.
Consider `CC(C)C(=O)Nc1ccc(S(=O)(=O)Oc2ccccc2I)cc1`, for which the IC50 in assay [1] stood at 8.1 µM; in assay [2] it was 13 µM; in [6], 13 µM; in [7] it was 3.3 µM. Besides, the Activity in assay [3] is 23.6%; in assay [4] it was 0.2%; in assay [5], 62%; in assay [8], 14.2%.
For the compound `CC(C)c1ccccc1OS(=O)(=O)c1ccc(NC(=O)NCCCl)cc1`, the K in assay [9] is 0.0034 ×10⁻³ /s. In assay [10], this compound registered a fold change (FC) of 1600.
Take `CC(C)c1ccccc1OS(=O)(=O)c1ccc(NC(=O)CCCCl)cc1`: the IC50 in [1] came to 5.2 µM; in assay [2], 5.1 µM; in assay [6] it was 6.2 µM; in [7] it was 3.8 µM. In addition, the Activity in [3] came to 19.3%; in [4], 0.2%; in assay [5], 55.3%; in assay [8], 25.2%.
As for `CC(=O)Nc1ccc(S(=O)(=O)Oc2ccccc2C(C)C)cc1`, the IC50 stood at 16 µM in assay [1], 21 µM in assay [2], 23 µM in [6] and 12 µM in assay [7]. This compound also had a K in assay [9] of 0.36 ×10⁻³ /s. The fold change (FC) in assay [10] was 14.
Regarding `CC(C)c1ccccc1OS(=O)(=O)c1cccc(NC(=O)CCl)c1`, the 50% inhibitory concentration (IC50) came out at 2.2 µM in [1], 3.9 µM in assay [2], 4.5 µM in assay [6] and 0.78 µM in [7]. Also, the Activity worked out at 17.1% in [3], 0% in assay [4], 64.1% in [5] and 18.8% in assay [8].
For the compound `O=C(CCl)Nc1ccc(S(=O)(=O)Oc2ccccc2I)cc1`, the IC50 is 2.5 µM in [1], 3.9 µM in assay [2], 4.1 µM in [6] and 0.6 µM in assay [7]. In addition, the Activity in assay [3] is listed as 16.5%; in [4], 0.3%; in assay [5], 71.1%; in assay [8] it was 12.1%.
For the compound `CCCCCC(=O)Nc1cccc(S(=O)(=O)Oc2ccccc2C(C)C)c1`, the IC50 in assay [1] is 12 µM; in assay [2], 11 µM; in [6], 19 µM; in assay [7] it was 11 µM. Also, the Activity in assay [3] is 16%; in [4] it was 1.5%; in [5] it was 69%; in assay [8], 13.5%.
On to `CCNC(=O)Nc1ccc(S(=O)(=O)Oc2ccccc2CC)cc1`, for which the K in assay [9] worked out at 0.032 ×10⁻³ /s. For the same compound, the fold change (FC) in assay [10] is 170.
Regarding `CC(C)C(=O)Nc1cccc(S(=O)(=O)Oc2ccccc2C(C)C)c1`, the IC50 in assay [1] is 13 µM; in [2], 17 µM; in assay [6] it was 16 µM; in assay [7], 16 µM. Moreover, the Activity in assay [3] came out at 12.9%; in assay [4], 0.1%; in [5], 54.5%; in [8], 32.5%.
Regarding `CC(=O)Nc1ccc(S(=O)(=O)Oc2ccccc2I)cc1`, the half-inhibitory concentration (IC50) is 27 µM in assay [1], 27 µM in assay [2], 23 µM in assay [6] and 17 µM in assay [7].
Take `CC(C)c1ccccc1OS(=O)(=O)c1cccc(NC(=O)C(C)(C)C)c1`: the IC50 came out at 14 µM in [1], 13 µM in assay [2], 19 µM in assay [6] and 11 µM in [7]. In addition, the Activity in assay [3] turned out to be 20%; in assay [4], 0.7%; in assay [5], 61.1%; in assay [8], 18.2%.
Consider `CCCCCC(=O)Nc1ccc(S(=O)(=O)Oc2ccccc2C(C)C)cc1`, for which the IC50 in [1] stood at 5.3 µM; in assay [2], 6.7 µM; in [6] it was 6.4 µM; in assay [7], 6.3 µM. The Activity is 28.3% in [3], 3.7% in [4], 41.4% in [5] and 26.6% in assay [8].
Regarding `CC(C)c1ccccc1OS(=O)(=O)c1cccc(NC(=O)CCCl)c1`, the IC50 was 12 µM in assay [1], more than 40 µM in assay [2], 11 µM in assay [6] and 8.2 µM in [7].
For `CC(C)c1ccccc1OS(=O)(=O)c1ccc(NC(=O)CCl)cc1`, the IC50 in [1] stood at 2.9 µM; in assay [2], 3.9 µM; in [6], 5.6 µM; in assay [7], 1 µM. Also, the Activity in [3] worked out at 18%; in assay [4] it was 0.1%; in [5], 60.9%; in [8] it was 21%.
`O=C(O)CCCc1ccc(N(CCCl)CCCl)cc1` returned a K in [9] of 5.3 ×10⁻³ /s.
Turning to `CCC(=O)Nc1cccc(S(=O)(=O)Oc2ccccc2C(C)C)c1`, the IC50 in [1] was 14 µM; in [2], 25 µM; in [6], 22 µM; in [7], 12 µM.
Turning to `CCCCCC(=O)Nc1ccc(S(=O)(=O)Oc2ccccc2I)cc1`, the half-inhibitory concentration (IC50) in [1] amounted to 10 µM; in assay [2], 11 µM; in assay [6] it was 13 µM; in assay [7], 9.6 µM. In addition, the Activity is listed as 12.9% in [3], 0.2% in assay [4], 42.6% in assay [5] and 44.3% in assay [8].

For orientation: IC50 means the concentration that gives 50% inhibition. Low values mean greater potency in that assay, high ones weaker potency in that assay.
